≈ marks a conversion by molar mass, not a printed value. Calls of active or inactive are those of the source. The calls are words filed in the database; no cut-off is given here.
Key:
Staphylococcus aureus [1] = assay: Antibacterial activity against methicillin-resistant Staphylococcus aureus NRS107 after 20 hrs by broth microdilution assay; type: functional; details: NRS107, 20 h
Procedure, shortened: (§1)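 Broth microdilution per CLSI in cation-adjusted Mueller Hinton broth. Compounds serially diluted, in triplicate. Incubation at 37 °C for at least 20 hours. MIC taken as the lowest concentration with no visible bacterial growth.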

Staphylococcus aureus [2] = assay: Antibacterial activity against methicillin-resistant Staphylococcus aureus USA300 after 20 hrs by broth microdilution assay; type: functional; details: USA300, 20 h; procedure, shortened: as §1
Staphylococcus aureus [3] = assay: Antibacterial activity against methicillin-resistant Staphylococcus aureus NRS119 after 20 hrs by broth microdilution assay; type: functional; details: NRS119, 20 h; procedure, shortened: as §1
Staphylococcus aureus [4] = assay: Bactericidal activity against methicillin resistant Staphylococcus aureus NRS123 (USA400) up to 18 hrs by broth microdilution assay; type: functional; details: read-out: MBC99.9
Staphylococcus aureus [5] = assay: Antibacterial activity against vancomycin-resistant Staphylococcus aureus VRS10 after 20 hrs by broth microdilution assay; type: functional; details: VRS10, 20 h; procedure, shortened: as §1
Staphylococcus aureus [6] = assay: Antibacterial activity against vancomycin-resistant Staphylococcus aureus VRS11a after 20 hrs by broth microdilution assay; type: functional; procedure, shortened: as §1
Staphylococcus aureus [7] = assay: Bactericidal activity against methicillin resistant vancomycin-resistant Staphylococcus aureus VRS11a up to 18 hrs by broth microdilution assay; type: functional; details: read-out: MBC99.9
Staphylococcus aureus [8] = assay: Bactericidal activity against methicillin resistant vancomycin-resistant Staphylococcus aureus VRS12 up to 18 hrs by broth microdilution assay; type: functional; details: VRS12, 18 h, read-out: MBC99.9
Procedure, shortened: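 MBC set up from the MIC plates. Aliquots from wells with no growth spotted onto tryptic soy agar and incubated at 37 °C for at least 18 hours. MBC taken as the lowest concentration giving 99.9% inhibition of bacterial growth.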

Staphylococcus aureus [9] = assay: Potency index, ratio of vancomycin MIC to compound MIC for antibacterial activity against vancomycin-resistant Staphylococcus aureus VRS10; type: functional
Staphylococcus aureus [10] = assay: Potency index, ratio of vancomycin MIC to compound MIC for antibacterial activity against vancomycin-resistant Staphylococcus aureus VRS11a; type: functional
Staphylococcus aureus [11] = assay: Potency index, ratio of vancomycin MIC to compound MIC for antibacterial activity against vancomycin-resistant Staphylococcus aureus VRS12; type: functional
Staphylococcus aureus [12] = assay: Ratio of MBC to MIC for methicillin-resistant Staphylococcus aureus USA300; type: functional
Procedure, shortened: (§2)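 MBC/MIC ratio. […] MBC by plating no-growth wells onto tryptic soy agar at 37 °C for at least 18 h; taken as the concentration giving 99.9% growth inhibition.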

Staphylococcus aureus [13] = assay: Ratio of MBC to MIC for vancomycin-resistant Staphylococcus aureus VRS11a; type: functional; procedure, shortened: as §2
Staphylococcus aureus [14] = assay: Bactericidal activity against methicillin-resistant Staphylococcus aureus NRS123 (USA400) at 4 times MIC after 24 hrs by time kill assay; type: functional, organism-based
HRT-18 cell line = assay: Cytotoxicity against human HRT18 cells assessed as reduction in cell viability up to 32 ug/ml after 2 hrs by MTS assay; type: cell-based; details: hrt-18, 2 h
[15] = Selectivity index, ratio of toxic concentration for human HRT18 cells to MIC for methicillin-resistant Staphylococcus aureus; type: toxicity; details: read-out: Selectivity Index
[16] = molecular target: T1, Undecaprenyl-diphosphatase (Escherichia coli (strain K12), UniProt P60932); assay: Inhibition of Escherichia coli UPPP expressed in Escherichia coli C41(DE3) using FPP as substrate preincubated for 15 mins followed by substrate addition measured after 20 mins by malachite green assay
T1 sequence (P60932 whole entry): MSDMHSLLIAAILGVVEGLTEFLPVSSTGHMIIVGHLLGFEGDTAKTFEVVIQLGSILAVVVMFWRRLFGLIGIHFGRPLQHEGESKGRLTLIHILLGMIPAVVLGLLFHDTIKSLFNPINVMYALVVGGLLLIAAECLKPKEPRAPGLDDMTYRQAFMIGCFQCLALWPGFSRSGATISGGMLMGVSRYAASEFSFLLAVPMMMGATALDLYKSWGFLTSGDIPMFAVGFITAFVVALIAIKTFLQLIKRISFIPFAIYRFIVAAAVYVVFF

[17] = molecular target: T2, Farnesyl pyrophosphate synthase (Homo sapiens, UniProt P14324); assay: Inhibition of human FPPS
T2 sequence (P14324 whole entry): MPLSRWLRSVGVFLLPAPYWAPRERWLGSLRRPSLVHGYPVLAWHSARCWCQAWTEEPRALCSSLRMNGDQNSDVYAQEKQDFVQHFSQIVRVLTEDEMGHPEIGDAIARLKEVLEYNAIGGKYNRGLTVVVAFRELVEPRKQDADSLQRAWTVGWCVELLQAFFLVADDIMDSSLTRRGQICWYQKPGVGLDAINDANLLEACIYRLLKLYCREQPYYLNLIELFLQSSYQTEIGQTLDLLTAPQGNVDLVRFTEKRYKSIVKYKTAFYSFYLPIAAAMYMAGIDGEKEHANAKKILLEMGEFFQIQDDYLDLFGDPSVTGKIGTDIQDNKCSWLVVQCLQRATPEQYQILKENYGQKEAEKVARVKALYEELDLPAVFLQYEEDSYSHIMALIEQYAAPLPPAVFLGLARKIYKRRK

[18] = Induction of proton motive force collapse in Escherichia coli inverted membrane vesicle in presence of ATP-driven PMF generation system by ACMA-based fluorescence assay; type: functional, cell membranes
Procedure, shortened: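 E. coli inverted membrane vesicles had proton motive force generated either by ATP or by succinate/O2. PMF collapse was followed as a dose response to give EC50, with CCCP as the reference uncoupler.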

[19] = Apparent permeability from apical to basolateral side in human Caco2 cells at 10 uM after 60 mins by LC-MS/MS analysis; type: ADME, cell-based; details: caco-2, 1 h
Procedure, shortened: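 Caco-2 monolayers were seeded at 1 × 10^5 cells/cm2 and differentiated for three weeks. Test article was at 10 μM (1% DMSO) in HBSS-MES pH 6.5 or HBSS-HEPES pH 7.4 and added to the donor side. Incubation ran 60 min (A→B) or 40 min (B→A), and receiver buffer was analysed by LC/MS/MS. Lucifer yellow and fluorescein checked monolayer integrity. Efflux ratio = Papp(B→A)/Papp(A→B).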

Rattus norvegicus [20] = assay: Half life in Sprague-Dawley rat at 2 uM administered as single iv bolus dose by LC-MS/MS analysis; type: ADME, organism-based; details: in vivo
Procedure, shortened: (§3)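 Male naïve Sprague-Dawley rats (three animals) received an IV bolus of a 2 μM solution. EDTA-K2 blood was sampled over 12 h post dose. Plasma was protein-precipitated with acetonitrile and quantified by LC/MS/MS. Parameters came from two-compartmental pharmacokinetic analysis.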

Rattus norvegicus [21] = assay: Volume of distribution at steady state in Sprague-Dawley rat at 2 uM administered as single iv bolus dose by LC-MS/MS analysis; type: ADME, organism-based; details: in vivo; procedure, shortened: as §3
Mus musculus = assay: Toxicity in wounded skin area of Balb/c mouse infected with methicillin-resistant Staphylococcus aureus USA300 at 2% administered topically twice daily for 5 consecutive days measured 12 hrs post last dose; type: organism-based; details: in vivo, topical_or_ocular
Procedure, shortened: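 Female Balb/c mice, 8 weeks old, n=5 per group. Intradermal injection of 40 μL of 1.32×10^9 CFU/mL USA300; a wound formed by ~66 h. Treated topically with a 2% suspension in petroleum jelly twice daily for 5 days; the vehicle group served as control. Wounds excised 12 h after the last dose, homogenized in PBS and plated on mannitol salt agar; sites also observed for redness and swelling.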

Compound `C/C(=N\NC(=N)N)c1sc(-c2ccc(C#CC3CC3)cc2)nc1C` has an MIC (Staphylococcus aureus [1]) of 2 µg/mL (≈ 5.93 µM), an MIC (Staphylococcus aureus [2]) of 2 µg/mL (≈ 5.93 µM) and an MIC (Staphylococcus aureus [3]) of 2 µg/mL (≈ 5.93 µM). The MBC (Staphylococcus aureus [4]) was 2 µg/mL (≈ 5.93 µM), the MIC (Staphylococcus aureus [5]) was 2 µg/mL (≈ 5.93 µM) and the MIC (Staphylococcus aureus [6]) was 2 µg/mL (≈ 5.93 µM). For the same compound, the MBC (Staphylococcus aureus [7]) was 2 µg/mL (≈ 5.93 µM), the MBC (Staphylococcus aureus [8]) was 2 µg/mL (≈ 5.93 µM) and the Ratio (Staphylococcus aureus [9]) was greater than 100. For the same compound, the Ratio (Staphylococcus aureus [10]) was greater than 100, the Ratio (Staphylococcus aureus [11]) was 8 and the Ratio (Staphylococcus aureus [12]) was “<=3”. For the same compound, the Ratio (Staphylococcus aureus [13]) was “<=3”, the Activity (Staphylococcus aureus [14]) was “Active” and the Activity (HRT-18 cell line) was “Non-Toxic”. For the same compound, the selectivity ratio [15] was 7 to 31, the IC50 [16] was 8.1 µM and the “inhibition (INH)” value [17] was “Not Active”. For the same compound, the EC50 [18] was 24 µM, the Papp [19] was 0.05 ×10⁻⁶ cm/s and the t1/2 (Rattus norvegicus [20]) was 4.43 h. For the same compound, the Vdss (Rattus norvegicus [21]) was 5.51 L and the Activity (Mus musculus) was “Non-Toxic”.

— ChEMBL document CHEMBL4196022, “Alkynyl-containing phenylthiazoles: Systemically active antibacterial agents effective against methicillin-resistant Staphylococcus aureus (MRSA)” (Eur J Med Chem, 2018)
